# Laboratory results taken from paper PMC2903386 (The Journal of Biological Chemistry, 2010).
# Non-standard residues stand in square brackets, D forms with d. Residues, ends and D or L forms follow the SMILES beside them. *: point of attachment. X1 = CC[N+]1=C(C=CC=CC=C2N(CCCCCC(=O)NCCN3C(=O)CC(*)C3=O)c3ccc(S(=O)(=O)O)cc3C2(C)C)C(C)(C)c2cc(S(=O)(=O)[O-])ccc21; Propanoyl(3-maleimido) = O=C1C=CC(=O)N1CCC(=O)*; Ahx = NCCCCCC(=O)O
# What was measured:
# [1] = Effect of inhibitors on cleavage of RLQLKL ACPP by PyMT tumor cystic fluid; assay type: biochemical, mouse; settings: for inhibition of cystic fluid cleavage of RLQLKL ACPP (in words): 5 μM Cy5-labeled RLQLKL ACPP, 2% cystic fluid, 2 h, 5 mM Ca-DTPA, 50 μM TPEN, 18 μM SB3CT, 50 nM GM6001, 0.26 μM prinomastat, 150 nM aprotinin, 100 μM leupeptin, 60 μM α1-antitrypsin, gel
# Outline: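 Cystic fluid was aspirated by syringe from surgically exposed fluid-filled mammary tumor nodules of PyMT mice. The 5 μm Cy5 peptide was incubated at 37 °C for 2 h in PBS with 1 μm ZnCl2. Inhibitors were used at manufacturer-recommended concentrations, including 10 μm E-64, 1 μm pepstatin A, protease inhibitor mixture III (1:1000) and mixture III plus DTPA. Cleavage was read by Tricine gel electrophoresis and Cy5 fluorescence imaging.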
# PyMT mammary tumors = experiment: Fluorescence imaging contrast in PyMT tumor-bearing mice; assay type: in vivo, mouse; settings: PyMT mice; for fluorescence contrast in tumors relative to adjacent normal tissue (in words): Cy5-labeled ACPP i.v., 6 h, data not shown
# Outline: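 PyMT transgenic mice bearing spontaneous mammary tumors were anesthetized with ketamine 80 mg/kg plus midazolam 5 mg/kg (1:1) and weighed. They were injected via the tail vein with Cy5 peptide: free peptide 100 μl of 100 μM (10 nmol) or albumin-reactive peptide 100 μl of 30 μM (3 nmol). Maestro imaging (ex 640 ± 24 nm, em >700 nm) was done at 6 h or 48 h, comparing tumor with adjacent normal tissue.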
# [2] = Tumor standardized uptake value; assay type: in vivo; settings: mouse, iv
# Tumor uptake = assay type: in vivo; settings: nude, mouse, tumor (MDA-MB-435 M4A4 xenograft), iv, 10 nmol
# Outline: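 After imaging, mice were euthanized with isoflurane. 30 mg of each tissue was homogenized in 100 μl Tris pH 7.6 with 1% SDS, heated to 85 °C for 10 min, microwaved 10 s and spun at 20,500 × g for 15 min, then imaged. Tissue-specific spiked standards calibrated fluorescence. SUV = tissue peptide molality ÷ injected dose (mol/kg body weight). Values are means ± S.D.; two-tailed t tests.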
# trypsin = trypsin (Bos taurus, UniProt P00760); experiment: Cleavage by purified trypsin; assay type: in vitro ADME, bovine; settings: Cy5-labeled ACPP, gel (supplemental Fig. 4)
# trypsin, sequence (P00760 24-246): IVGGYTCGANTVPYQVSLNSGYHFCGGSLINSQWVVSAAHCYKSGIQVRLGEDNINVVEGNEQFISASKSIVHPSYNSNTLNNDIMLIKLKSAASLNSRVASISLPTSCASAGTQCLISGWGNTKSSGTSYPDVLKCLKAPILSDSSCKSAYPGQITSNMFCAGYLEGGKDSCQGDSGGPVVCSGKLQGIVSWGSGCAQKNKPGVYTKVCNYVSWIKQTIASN
# Outline: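 Commercial active-form purified enzyme at 50 nm was incubated with 5 μm Cy5-labeled peptide in the manufacturer's recommended buffer. Samples were mixed with Tricine sample buffer, boiled 1 min, and resolved on 10–20% Tricine acrylamide gels. Gels were imaged quantitatively at excitation 628 ± 20 nm and emission >700 nm, and the percentage of cleaved versus uncleaved peptide was quantified.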
# [3] = Effect of inhibitors on cleavage of RLQLKL ACPP by tumor extract; assay type: biochemical, mouse; settings: 5 μM Cy5-labeled RLQLKL ACPP, tumor extract 2.0 to 0.25%; 60 μM α1-antitrypsin; gel
# Outline: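 Fresh tumor tissue was gently homogenized in PBS on ice and spun at 14,000 × g for 1 min; the supernatant served as the extract. The 5 μm Cy5 peptide was digested at 37 °C in PBS containing 1 μm ZnCl2, with or without 60 μm α1-antitrypsin. Aliquots were taken from 20 min to 18 h, with the 2-h point reported. Cleavage was quantified by Tricine gel and fluorescence imaging.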
molecule,measurement,setting,value
"O=C(O)CN(CCN(CC(=O)O)CC(=O)O)CCN(CC(=O)O)CC(=O)O [DTPA, diethylene triamine pentacetic acid]",inhibition of cystic fluid cleavage of RLQLKL ACPP (in words),[1],unaffected
CNC(=O)[C@H](Cc1c[nH]c2ccccc12)NC(=O)[C@@H](CC(=O)NO)CC(C)C [GM6001],inhibition of cystic fluid cleavage of RLQLKL ACPP (in words),[1],unaffected
same,inhibition of cystic fluid cleavage of RLQLKL ACPP at 1 μM (in words),"[1]; GM6001 at 1 μM, data not shown",no inhibition
CC[N+]1=C(C=CC=CC=C2N(CCCCCC(=O)NCCN3C(=O)CC(SC[C@@H](NC(=O)[C@@H](CCCNC(=N)N)NC(=O)[C@@H](CCCNC(=N)N)NC(=O)[C@@H](CCCNC(=N)N)NC(=O)[C@@H](CCCNC(=N)N)NC(=O)[C@@H](CCCNC(=N)N)NC(=O)[C@@H](CCCNC(=N)N)NC(=O)[C@@H](CCCNC(=N)N)NC(=O)[C@@H](CCCNC(=N)N)NC(=O)[C@@H](CCCNC(=N)N)NC(=O)[C@H](CC(C)C)NC(=O)[C@H](CCCCNC(C)=O)NC(=O)[C@H](CC(C)C)NC(=O)[C@H](CCC(N)=O)NC(=O)[C@H](CC(C)C)NC(=O)[C@H](CCCNC(=N)N)NC(=O)CCCCCNC(=O)[C@@H](CCC(=O)O)NC(=O)[C@@H](CCC(=O)O)NC(=O)[C@@H](CCC(=O)O)NC(=O)[C@@H](CCC(=O)O)NC(=O)[C@@H](CCC(=O)O)NC(=O)[C@@H](CCC(=O)O)NC(=O)[C@@H](CCC(=O)O)NC(=O)[C@@H](CCC(=O)O)NC(=O)[C@@H](CCC(=O)O)NC(=O)CCN4C(=O)C=CC4=O)C(N)=O)C3=O)c3ccc(S(=O)(=O)O)cc3C2(C)C)C(C)(C)c2cc(S(=O)(=O)[O-])ccc21 (some centres unmarked) [Mal-RLQLK(Ac)L ACPP] ({Propanoyl(3-maleimido)}-[dE][dE][dE][dE][dE][dE][dE][dE][dE][Ahx]RLQLK(Ac)L[dR][dR][dR][dR][dR][dR][dR][dR][dR][dC](X1)-NH2),"Tumor to non-tumor contrast, albumin-reactive peptide",PyMT mammary tumors; fluorescence imaging 48 h postinjection of 3 nmol,5.1 fold
same,SUV at 48 h,"[2]; PyMT, 3 nmol",2.3 ± 0.6 SUV
"CC[N+]1=C(C=CC=CC=C2N(CCCCCC(=O)NCCN3C(=O)CC(SC[C@@H](NC(=O)[C@@H](CCCNC(=N)N)NC(=O)[C@@H](CCCNC(=N)N)NC(=O)[C@@H](CCCNC(=N)N)NC(=O)[C@@H](CCCNC(=N)N)NC(=O)[C@@H](CCCNC(=N)N)NC(=O)[C@@H](CCCNC(=N)N)NC(=O)[C@@H](CCCNC(=N)N)NC(=O)[C@@H](CCCNC(=N)N)NC(=O)[C@@H](CCCNC(=N)N)NC(=O)CNC(=O)[C@@H](C)NC(=O)[C@@H](CC(C)C)NC(=O)CNC(=O)[C@@H](CC(C)C)NC(=O)[C@H]4CCCN4C(=O)CCCCCNC(=O)[C@@H](CCC(=O)O)NC(=O)[C@@H](CCC(=O)O)NC(=O)[C@@H](CCC(=O)O)NC(=O)[C@@H](CCC(=O)O)NC(=O)[C@@H](CCC(=O)O)NC(=O)[C@@H](CCC(=O)O)NC(=O)[C@@H](CCC(=O)O)NC(=O)[C@@H](CCC(=O)O)NC(=O)[C@H](N)CCC(=O)O)C(N)=O)C3=O)c3ccc(S(=O)(=O)O)cc3C2(C)C)C(C)(C)c2cc(S(=O)(=O)[O-])ccc21 (stereo partly drawn) [PLGLAG ACPP D-amino acid control, reference compound] (H-[dE][dE][dE][dE][dE][dE][dE][dE][dE][Ahx][dP][dL]G[dL][dA]G[dR][dR][dR][dR][dR][dR][dR][dR][dR][dC](X1)-NH2)",SUV,[2],0.14 ± 0.06 SUV
"CC[N+]1=C(C=CC=CC=C2N(CCCCCC(=O)NCCN3C(=O)CC(SC[C@@H](NC(=O)[C@@H](CCCNC(=N)N)NC(=O)[C@@H](CCCNC(=N)N)NC(=O)[C@@H](CCCNC(=N)N)NC(=O)[C@@H](CCCNC(=N)N)NC(=O)[C@@H](CCCNC(=N)N)NC(=O)[C@@H](CCCNC(=N)N)NC(=O)[C@@H](CCCNC(=N)N)NC(=O)[C@@H](CCCNC(=N)N)NC(=O)[C@@H](CCCNC(=N)N)NC(=O)CNC(=O)[C@H](C)NC(=O)[C@H](CC(C)C)NC(=O)CNC(=O)[C@H](CC(C)C)NC(=O)[C@@H]4CCCN4C(=O)CCCCCNC(=O)[C@@H](CCC(=O)O)NC(=O)[C@@H](CCC(=O)O)NC(=O)[C@@H](CCC(=O)O)NC(=O)[C@@H](CCC(=O)O)NC(=O)[C@@H](CCC(=O)O)NC(=O)[C@@H](CCC(=O)O)NC(=O)[C@@H](CCC(=O)O)NC(=O)[C@@H](CCC(=O)O)NC(=O)[C@H](N)CCC(=O)O)C(N)=O)C3=O)c3ccc(S(=O)(=O)O)cc3C2(C)C)C(C)(C)c2cc(S(=O)(=O)[O-])ccc21 (some centres unmarked) [PLGLAG ACPP, reference compound] (H-[dE][dE][dE][dE][dE][dE][dE][dE][dE][Ahx]PLGLAG[dR][dR][dR][dR][dR][dR][dR][dR][dR][dC](X1)-NH2)",SUV,[2],0.51 ± 0.05 SUV
O=S(=O)(CC1CS1)c1ccc(Oc2ccccc2)cc1 (centres unmarked) [SB3CT],inhibition of cystic fluid cleavage of RLQLKL ACPP (in words),[1],unaffected
"c1ccc(CN(CCN(Cc2ccccn2)Cc2ccccn2)Cc2ccccn2)nc1 [TPEN, N,N,N′,N-tetrakis (2-pyridylmethyl) ethylenediamine]",inhibition of cystic fluid cleavage of RLQLKL ACPP (in words),[1],unaffected
CC(=O)N[C@@H](CC(C)C)C(=O)N[C@@H](CC(C)C)C(=O)N[C@H](C=O)CCCNC(=N)N [leupeptin],inhibition of cystic fluid cleavage of RLQLKL ACPP (in words),[1],partially inhibited
CC1(C)SCCN(S(=O)(=O)c2ccc(Oc3ccncc3)cc2)[C@H]1C(=O)NO [prinomastat],inhibition of cystic fluid cleavage of RLQLKL ACPP (in words),[1],unaffected
CC[N+]1=C(C=CC=CC=C2N(CCCCCC(=O)NCCN3C(=O)CC(SC[C@@H](NC(=O)[C@@H](CCCNC(=N)N)NC(=O)[C@@H](CCCNC(=N)N)NC(=O)[C@@H](CCCNC(=N)N)NC(=O)[C@@H](CCCNC(=N)N)NC(=O)[C@@H](CCCNC(=N)N)NC(=O)[C@@H](CCCNC(=N)N)NC(=O)[C@@H](CCCNC(=N)N)NC(=O)[C@@H](CCCNC(=N)N)NC(=O)[C@@H](CCCNC(=N)N)NC(=O)[C@@H](CC(C)C)NC(=O)[C@@H](CCCCN)NC(=O)[C@@H](CC(C)C)NC(=O)[C@@H](CCC(N)=O)NC(=O)[C@@H](CC(C)C)NC(=O)[C@@H](CCCNC(=N)N)NC(=O)CCCCCNC(=O)[C@@H](CCC(=O)O)NC(=O)[C@@H](CCC(=O)O)NC(=O)[C@@H](CCC(=O)O)NC(=O)[C@@H](CCC(=O)O)NC(=O)[C@@H](CCC(=O)O)NC(=O)[C@@H](CCC(=O)O)NC(=O)[C@@H](CCC(=O)O)NC(=O)[C@@H](CCC(=O)O)NC(=O)[C@H](N)CCC(=O)O)C(N)=O)C3=O)c3ccc(S(=O)(=O)O)cc3C2(C)C)C(C)(C)c2cc(S(=O)(=O)[O-])ccc21 (some centres unmarked) [rlqlkl ACPP],SUV at 6 h,"[2]; PyMT, 10 nmol",0.13 ± 0.03 SUV
CC[N+]1=C(C=CC=CC=C2N(CCCCCC(=O)NCCN3C(=O)CC(SC[C@@H](NC(=O)[C@@H](CCCNC(=N)N)NC(=O)[C@@H](CCCNC(=N)N)NC(=O)[C@@H](CCCNC(=N)N)NC(=O)[C@@H](CCCNC(=N)N)NC(=O)[C@@H](CCCNC(=N)N)NC(=O)[C@@H](CCCNC(=N)N)NC(=O)[C@@H](CCCNC(=N)N)NC(=O)[C@@H](CCCNC(=N)N)NC(=O)[C@@H](CCCNC(=N)N)NC(=O)[C@@H](CC(C)C)NC(=O)[C@@H](CCCCN)NC(=O)[C@@H](CC(C)C)NC(=O)[C@@H](CCC(N)=O)NC(=O)[C@@H](CC(C)C)NC(=O)[C@@H](CCCNC(=N)N)NC(=O)CCCCCNC(=O)[C@@H](CCC(=O)O)NC(=O)[C@@H](CCC(=O)O)NC(=O)[C@@H](CCC(=O)O)NC(=O)[C@@H](CCC(=O)O)NC(=O)[C@@H](CCC(=O)O)NC(=O)[C@@H](CCC(=O)O)NC(=O)[C@@H](CCC(=O)O)NC(=O)[C@@H](CCC(=O)O)NC(=O)[C@H](N)CCC(=O)O)C(N)=O)C3=O)c3ccc(S(=O)(=O)O)cc3C2(C)C)C(C)(C)c2cc(S(=O)(=O)[O-])ccc21 (some centres unmarked) [rlqlkl],SUV at 6 h,Tumor uptake,0.34 ± 0.16 SUV
GMMYRS [GMMYRS ACPP],fluorescence contrast in tumors relative to adjacent normal tissue (in words),PyMT mammary tumors,little fluorescence contrast
same,cleavage by trypsin (in words),trypsin,efficiently cleaved
RTRYED [RTRYED ACPP],fluorescence contrast in tumors relative to adjacent normal tissue (in words),PyMT mammary tumors,little fluorescence contrast
same,cleavage by trypsin (in words),trypsin,efficiently cleaved
aprotinin,inhibition of cystic fluid cleavage of RLQLKL ACPP (in words),[1],partially inhibited
α1-antitrypsin: natural inhibitor of elastase [reference compound],inhibition of cystic fluid cleavage of RLQLKL ACPP (in words),[1],inhibited
same,inhibition of tumor extract cleavage of RLQLKL ACPP (in words),[3],significantly inhibited
